Reference: ChEMBL document CHEMBL3875213, “Quinolines: Microwave-assisted synthesis and their antifungal, anticancer and radical scavenger properties” (Bioorg Med Chem, 2017)
In brackets after ≈: the same amount, converted by molar mass. Activity calls are given as the source filed them. The calls are words filed in the database; no cut-off is given here.

Columns and labels:
Candida albicans [1] = experiment: Growth inhibition of Candida albicans ATCC 10231 at 7.81 ug/ml incubated for 48 hrs under dark condition by broth microdilution assay relative to amphotericin B; format: functional; conditions: ATCC 10231, 48 h, read-out: GI
Summary of the method: (§1)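 Yeast broth microdilution (CLSI M27-A3), RPMI-1640, inoculum 1-5 x 10^3 CFU/mL, DMSO ≤1%, 48 h at 30 °C in a moist, dark chamber. […]. Triplicate; amphotericin B as positive control.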

Candida albicans [2] = experiment: Growth inhibition of Candida albicans ATCC 10231 at 15.62 ug/ml incubated for 48 hrs under dark condition by broth microdilution assay relative to amphotericin B; format: functional; conditions: ATCC 10231, 48 h, read-out: GI; summary of the method: as §1
Candida albicans [3] = experiment: Growth inhibition of Candida albicans ATCC 10231 at 31.25 ug/ml incubated for 48 hrs under dark condition by broth microdilution assay relative to amphotericin B; format: functional; conditions: ATCC 10231, 48 h, read-out: GI; summary of the method: as §1
Candida albicans [4] = experiment: Growth inhibition of Candida albicans ATCC 10231 at 62.5 ug/ml incubated for 48 hrs under dark condition by broth microdilution assay relative to amphotericin B; format: functional; conditions: ATCC 10231, 48 h, read-out: GI; summary of the method: as §1
Candida albicans [5] = experiment: Growth inhibition of Candida albicans ATCC 10231 at 125 ug/ml incubated for 48 hrs under dark condition by broth microdilution assay relative to amphotericin B; format: functional; conditions: ATCC 10231, 48 h, read-out: GI; summary of the method: as §1
Candida albicans [6] = experiment: Growth inhibition of Candida albicans ATCC 10231 at 250 ug/ml incubated for 48 hrs under dark condition by broth microdilution assay relative to amphotericin B; format: functional; conditions: ATCC 10231, 48 h, read-out: GI; summary of the method: as §1
Candida albicans [7] = experiment: Antifungal activity against Candida albicans ATCC 10231 incubated for 48 hrs under dark condition by broth microdilution assay; format: functional; conditions: ATCC 10231, 48 h
Summary of the method: (§2)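 Broth microdilution per CLSI M27-A3 in RPMI-1640. Inocula adjusted to 1-5 x 10^3 CFU/mL. Stocks in DMSO (≤1%), final 3.9-250.0 µg/mL. Incubated 48 h at 30 °C in a moist, dark chamber, read at OD 405. % inhibition computed from growth and sterility control wells, run in triplicate. MIC80/MIC50 taken from four-parameter logistic concentration-response curves; amphotericin B as positive control.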

[8] = Antifungal activity against Cryptococcus neoformans ATCC 32264 incubated for 48 hrs under dark condition by broth microdilution assay; format: functional; summary of the method: as §2
[9] = Antioxidant activity assessed as DPPH radical scavenging activity incubated for 30 mins under dark condition; format: functional
Summary of the method: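 DPPH (100 µM) in ethanolic medium, stirred 30 min in the dark, absorbance at 517 nm. Compound varied from 0 to 160 µg/mL to find the concentration scavenging 50% of radicals. Three independent experiments, each in triplicate.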

[10] = Antioxidant activity assessed as fluorescent light-induced superoxide anion scavenging activity at 160 uM incubated for 10 mins by nitroblue tetrazolium dye based assay; format: functional
Summary of the method: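 Superoxide generated photochemically in 50 mM phosphate buffer pH 7.8 with 13 mM L-methionine, 75 µM nitroblue tetrazolium, 100 µM EDTA and 2 µM riboflavin. Compound at 160 µM. 10 min at 25 °C under fluorescent light; dark controls. Read at 575 nm. Resveratrol as positive control; three independent experiments in triplicate.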

[11] = Antioxidant activity assessed as fluorescent light-induced superoxide anion scavenging activity incubated for 10 mins by nitroblue tetrazolium dye based assay; format: functional
Summary of the method: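 Riboflavin/light superoxide system: 50 mM phosphate pH 7.8, 13 mM L-methionine, 75 µM NBT, 100 µM EDTA, 2 µM riboflavin, compound 0-200 µg/mL. Fluorescent light for 10 min at 25 °C, dark controls, scavenging measured at 575 nm. Resveratrol as reference.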

[12] = Potency index, ratio of resveratrol SC50 to compound SC50 for fluorescent light-induced superoxide anion scavenging activity
Candida albicans [13] = experiment: Growth inhibition of Candida albicans ATCC 10231 at 3.9 ug/ml incubated for 48 hrs under dark condition by broth microdilution assay relative to amphotericin B; format: functional; conditions: ATCC 10231, 48 h, read-out: GI; summary of the method: as §1
[14] = Antiproliferative activity against human TOV21G harboring wild type TP53 cells after 24 hrs by MTT assay; format: functional, cell-based
Summary of the method: (§3)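 Cells grown in medium with 10% foetal bovine serum and 1% L-glutamine at 37 °C, 5% CO2, seeded at 1 x 10^5 cells/well. Exposed to compound at 1.0-1,000 µg/mL for 24 h. MTT added, absorbance read at 540 nm 3 h later. IC50 obtained by non-linear regression of viability data.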

[15] = Antiproliferative activity against human CCD-19Lu cells after 24 hrs by MTT assay; format: cell-based; summary of the method: as §3
[16] = Antiproliferative activity against human NCI-H226 cells harboring TP53 mutant after 24 hrs by MTT assay; format: functional, cell-based; conditions: NCI-H226, 24 h; summary of the method: as §3
[17] = Antiproliferative activity against human Hep2C cells after 24 hrs by MTT assay; format: functional, cell-based; summary of the method: as §3
[18] = Selectivity index, ratio of IC50 for human CCD-19Lu cells to IC50 for human TOV21G cells; format: functional
Summary of the method: (§4)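 Selectivity index equals IC50 in non-tumour CCD 19-Lu lung fibroblasts divided by IC50 in the tumour line. Both IC50s come from the 24 h MTT assay (read at 540 nm) over 1.0-1,000 µg/mL.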

NCI-H226 = experiment: Selectivity index, ratio of IC50 for human CCD-19Lu cells to IC50 for human NCI-H226 cells; format: functional; summary of the method: as §4
[19] = Selectivity index, ratio of IC50 for human CCD-19Lu cells to IC50 for human Hep2C cells; format: functional; summary of the method: as §4
[20] = Antioxidant activity assessed as DPPH radical scavenging activity at 160 uM incubated for 30 mins under dark condition; format: functional
Summary of the method: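 Compound at 160 µM incubated with 100 µM DPPH in ethanolic medium, stirred in the dark for 30 min, read at 517 nm. Resveratrol as positive control. Three independent experiments, each in triplicate.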

Row | Structure (SMILES) | MIC50 (Candida albicans [7]) [µg/mL] | MIC80 (Candida albicans [7]) [µg/mL] | MIC50 [8] [µg/mL] | MIC80 [8] [µg/mL] | inhibition of growth at 7.81 µg/mL (Candida albicans [1]) [%] | inhibition of growth at 15.62 µg/mL (Candida albicans [2]) [%] | inhibition of growth at 31.25 µg/mL (Candida albicans [3]) [%] | inhibition of growth at 62.5 µg/mL (Candida albicans [4]) [%] | inhibition of growth at 125 µg/mL (Candida albicans [5]) [%] | inhibition of growth at 250 µg/mL (Candida albicans [6]) [%] | SC50 [9] [µM] | Activity [10] | SC50 [11] [µM] | inhibition of growth at 3.9 µg/mL (Candida albicans [13]) [%] | IC50 [15] [µM] | IC50 [16] [µM] | IC50 [17] [µM] | Ratio IC50 (NCI-H226) | Ratio IC50 [19] | Activity [20] [%] | other results
1 | Brc1ccc2nc(-c3ccco3)cc(-c3ccccc3)c2c1 | 62.5 (≈ 178 µM) | 125 (≈ 357 µM) | 62.5 (≈ 178 µM) | 250 (≈ 714 µM) | 4.37 | 8.68 | 13.1 | 21.5 | 43.2 | 83.3 | 82.7 | – | > 250 | 1.75 | 631 | 30 | 102 | 21 | 6 | 45 to 55 | Activity [8]: Dose-dependent effect; IC50 [14]: 877 µM; Ratio IC50 [18]: 0
2 | Oc1ccc(-c2cc(-c3ccccc3)c3cc(Br)ccc3n2)cc1 | 62.5 (≈ 166 µM) | 125 (≈ 332 µM) | 62.5 (≈ 166 µM) | 250 (≈ 664 µM) | 3.56 | 4.5 | 6.17 | 9.63 | 21.2 | 45.8 | – | Active | – | 2.41 | 104 | 8 | 105 | 13 | 0 | – | –
3 | O=[N+]([O-])c1cccc(-c2cc(-c3ccccc3)c3cc(Br)ccc3n2)c1 | > 250 | > 250 | > 250 | > 250 | 0 | 3.43 | 4.86 | 4.99 | 5.11 | 9.14 | – | – | – | 0 | – | 8.5 | – | – | – | 35 to 40 | –
4 | COc1cc(-c2cc(-c3ccccc3)c3cc(Br)ccc3n2)cc(OC)c1OC | 125 (≈ 278 µM) | 250 (≈ 555 µM) | 62.5 (≈ 139 µM) | 250 (≈ 555 µM) | 2.99 | 7.32 | 12.9 | 20.8 | 52.9 | 82.7 | 428 | – | > 250 | 0 | 104 | 61 | – | 1 | – | – | IC50 [14]: 493 µM; Ratio IC50 [18]: 0
5 | N#Cc1ccc(-c2cc(-c3ccccc3)c3cc(Br)ccc3n2)cc1 | > 250 | > 250 | > 250 | > 250 | 0 | 0 | 2.44 | 2.54 | 4.86 | 5.75 | – | Active | – | 0 | – | – | 98.8 | – | – | – | –
6 | Brc1ccc2nc(C3CCCCC3)cc(-c3ccccc3)c2c1 | 250 (≈ 682 µM) | > 250 | 250 (≈ 682 µM) | > 250 | 0 | 0 | 1.49 | 3.29 | 11.3 | 37.2 | 118 | Active | > 250 | 0 | 490 | 91 | – | 5 | – | 45 to 55 | –

Continued, in another order:

Row | MIC50 (Candida albicans [7]) [µg/mL] | MIC80 (Candida albicans [7]) [µg/mL] | MIC50 [8] [µg/mL] | MIC80 [8] [µg/mL] | Structure (SMILES) | inhibition of growth at 7.81 µg/mL (Candida albicans [1]) [%] | inhibition of growth at 15.62 µg/mL (Candida albicans [2]) [%] | inhibition of growth at 31.25 µg/mL (Candida albicans [3]) [%] | inhibition of growth at 62.5 µg/mL (Candida albicans [4]) [%] | inhibition of growth at 125 µg/mL (Candida albicans [5]) [%] | inhibition of growth at 250 µg/mL (Candida albicans [6]) [%] | SC50 [9] [µM] | Activity [10] | SC50 [11] [µM] | inhibition of growth at 3.9 µg/mL (Candida albicans [13]) [%] | IC50 [15] [µM] | IC50 [16] [µM] | IC50 [17] [µM] | Ratio IC50 (NCI-H226) | Ratio IC50 [19] | Activity [20] [%] | other results
7 | > 250 | > 250 | > 250 | > 250 | Oc1cccc(-c2cc(-c3ccccc3)c3cc(Br)ccc3n2)c1 | 3.15 | 4.08 | 7.61 | 11.2 | 20.2 | 40.9 | > 250 | Active | 121 | – | – | – | – | – | – | – | Ratio [12]: 2
8 | 250 (≈ 766 µM) | > 250 | 125 (≈ 383 µM) | > 250 | O=[N+]([O-])c1ccc2c(-c3ccccc3)cc(-c3ccccc3)nc2c1 | 4.97 | 7.07 | 10.6 | 19.8 | 38.5 | 54.8 | – | – | – | 3.42 | – | 559 | – | – | – | – | –
9 | 250 (≈ 803 µM) | > 250 | 250 (≈ 803 µM) | 250 (≈ 803 µM) | COc1ccc2nc(-c3ccccc3)cc(-c3ccccc3)c2c1 | 0 | 4 | 8.43 | 12.2 | 20.9 | 57.2 | 168 | – | > 250 | 0 | 925 | 57 | 496 | 16 | 1 | 45 to 55 | IC50 [14]: 110 µM; Ratio IC50 [18]: 8
10 | > 250 | > 250 | 31.2 (≈ 95.9 µM) | 250 (≈ 768 µM) | c1ccc(-c2cc(-c3ccccc3)c3c4c(ccc3n2)OCO4)cc1 | 0 | 3.62 | 5.74 | 8.77 | 13.5 | 24.2 | – | Active | – | 0 | 354 | 40 | 951 | 8 | 0 | – | –
11 | > 250 | > 250 | 15.6 (≈ 41.2 µM) | > 250 | Fc1ccc(-c2cc(-c3ccccc3)c3cc(Br)ccc3n2)cc1 | 1.37 | 4.24 | 4.35 | 4.13 | 6.09 | 17.2 | – | Active | – | 0.19 | – | – | 5 | – | – | – | IC50 [14]: 570 µM
12 | 250 (≈ 633 µM) | > 250 | 250 (≈ 633 µM) | > 250 | Clc1ccc(-c2cc(-c3ccccc3)c3cc(Br)ccc3n2)cc1 | 0 | 6.88 | 6.78 | 9.38 | 24.7 | 50.5 | 180 | – | > 250 | 0 | 528 | 1.58 | 269 | 356 | 1 | 45 to 55 | –
